Measurements taken from ChEMBL document CHEMBL1125831, “Synthesis and quantitative structure-activity relationship analysis of 2-(aryl or heteroaryl)quinolin-4-amines, a new class of anti-HIV-1 agents” (J Med Chem, 1991).

Tests used:
[1] = In vitro toxicity on uninfected Phytohemagglutininin stimulated human PBM cell; assay type: cell-based
Method in brief: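 Human PBM cells stimulated with phytohemagglutinin and left uninfected. Cell toxicity reported as minimum toxic concentration (MTC).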

[2] = system: Human immunodeficiency virus 1; assay: In vitro antiviral activity in Phytohemagglutininin stimulated human PBM cells infected with HIV-1 (strain LAV-1); assay type: functional, organism-based; conditions: Human immunodeficiency virus 1, PBMC
Method in brief: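 […] human PBM cells stimulated with phytohemagglutinin, then infected with HIV-1 strain LAV-1. Antiviral activity reported as median effective concentration (EC50).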

SMILES | MTC [1] | EC50 [2]
Cc1ccc(-c2cc(NCCN(C)C)c3ccccc3n2)cc1 | 10 µM | 4.47 µM
CCN(CCN(C)C)c1cc(-c2cccs2)nc2ccccc12 | 100 µM | 32.4 µM
Nc1cc(-c2ccccn2)nc2ccccc12 | 100 µM | 8.56 µM
CC(C)(C)Nc1cc(-c2ccccc2)nc2ccccc12 |  | 100 µM
c1cncc(-c2cc(N3CCCC3)c3ccccc3n2)c1 | 100 µM | 33.7 µM
CN(C)CCNc1cc(-c2cccs2)nc2ccccc12 | 10 µM | 0.57 µM
Nc1cc(-c2cccs2)nc2ccccc12 | 10 µM | 34.3 µM
CC1CCCCN1c1cc(-c2ccccn2)nc2ccccc12 (stereo not given) | 100 µM | 4.24 µM
CN(C)CCNc1cc(-c2ccc(F)cc2)nc2ccccc12 | 100 µM | 13.2 µM
c1ccc(-c2cc(N3CCSCC3)c3ccccc3n2)nc1 |  | 2.81 µM
CN(C)CCNc1cc(-c2ccncc2)nc2ccccc12 | 100 µM | 36.9 µM
CN(C)CCNc1cc(-c2cccnc2)nc2ccccc12 | > 100 µM | 1.51 µM
CCN(CCN(C)C)c1cc(-c2ccncc2)nc2ccccc12 | 100 µM | 100 µM
CC1CCCN(c2cc(-c3ccccc3)nc3ccccc23)C1 (stereo not given) | 100 µM | 16.7 µM
CC(C)Nc1cc(-c2ccccc2)nc2ccccc12 | > 100 µM | 100 µM
Nc1cc(-c2cccnc2)nc2ccccc12 | 85.7 µM | 1 µM
CN(C)CCNc1cc(-c2ccc(Cl)cc2)nc2ccccc12 |  | 100 µM
c1ccc(-c2cc(N3CCOCC3)c3ccccc3n2)nc1 |  | 18.5 µM
CC1CCCN(c2cc(-c3ccccn3)nc3ccccc23)C1 (stereo not given) | 100 µM | 4.86 µM

SMILES | MTC [1] | EC50 [2]
CN(C)CCNc1cc(-c2ccc(Br)cc2)nc2ccccc12 | 100 µM | 44.2 µM
COc1ccc(-c2cc(NCCN(C)C)c3ccccc3n2)cc1 | 10 µM | 10.4 µM
CC1CCN(c2cc(-c3ccccn3)nc3ccccc23)CC1 | 100 µM | 4.08 µM
CN1CCN(c2cc(-c3ccco3)nc3ccccc23)CC1 |  | 15.8 µM
CN(C)CCNc1cc(-c2ccco2)nc2ccccc12 | > 1 µM | 0.91 µM
CN1CCN(c2cc(-c3ccncc3)nc3ccccc23)CC1 |  | 68.2 µM
CC(C)CNc1cc(-c2ccccc2)nc2ccccc12 | 100 µM | 50.6 µM
CC1CCCCN1c1cc(-c2ccccc2)nc2ccccc12 (stereo not given) | 100 µM | 26.4 µM
CCN(CCN(C)C)c1cc(-c2ccccn2)nc2ccccc12 |  | 13.2 µM
CN(C)CCNc1cc(-c2ccccc2)nc2ccccc12 | 100 µM | 10 µM
CN1CCN(c2cc(-c3ccccc3)nc3ccccc23)CC1 | 100 µM | 13.2 µM
CN1CCN(c2cc(-c3cccs3)nc3ccccc23)CC1 |  | 9.07 µM
CN(C)CCNc1cc(-c2ccccn2)nc2ccccc12 | 100 µM | 1.35 µM
CCN(CCN(C)C)c1cc(-c2ccccc2)nc2ccccc12 |  | 34.8 µM
CN1CCN(c2cc(-c3ccccn3)nc3ccccc23)CC1 |  | 5.51 µM
c1cncc(-c2cc(N3CCCCC3)c3ccccc3n2)c1 | 100 µM | 20 µM
Nc1cc(-c2ccccc2)nc2ccccc12 |  | 25.7 µM
CN1CCN(c2cc(-c3cccnc3)nc3ccccc23)CC1 | > 100 µM | 1 µM
CCN(CCN(C)C)c1cc(-c2cccnc2)nc2ccccc12 | 100 µM | 24.2 µM
